Laboratory results published in PubChem BioAssay AID540266 (Southern Research Specialized Biocontainment Screening …, 2011).
“And” between values parts separate entries of the source, which are not always exact repeats. Identical values can stand only once. The source made the active and inactive calls.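 The calls were made as follows: active = any dose giving under 70% viability, per first replicate; inactive = the rest.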

What was measured:
[1] = system: HEp-2 cell viability, luminescence (CellTiter-Glo); assay: viability of uninfected HEp-2 cells – cell-based, CellTiter-Glo luminescence, synthesized compounds, set 11, cytotoxicity control for RSV inhibitor project, dose response (AID 540266)
Method in brief: (§1)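 Test system: uninfected HEp-2 cells; buffer or medium: DMEM/F12 with FBS; compound dosing: Eight-concentration twofold dilution series, 0.5% DMSO final; times: 6 d compound exposure, 37 °C; measured by: CellTiter-Glo luminescence; evaluation: % viability and CC50 from constrained 4-parameter fit; repeats: triplicate wells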

[2] = as above; details: HEp-2 cell viability, luminescence (CellTiter-Glo); at 200 µM (top of the series)
Method in brief: as §1

Structure (SMILES)	CC50 [1]	viability [2]
Cc1ccc(Cn2c(=O)n(Cc3ccc(C(=O)NC(C)(C)C)cc3)c(=O)c3ccccc32)cc1	12.1 µM	–
COCCCNC(=O)c1ccc(Cn2c(=O)c3ccccc3n(Cc3ccc(C(F)(F)F)cc3)c2=O)cc1	79.2 µM	–
COCCCNC(=O)c1ccc(Cn2c(=O)c3ccccc3n(Cc3ccc([N+](=O)[O-])cc3)c2=O)cc1	113 µM	–
COCCCNC(=O)c1ccc(Cn2c(=O)c3ccccc3n(Cc3ccccc3F)c2=O)cc1	7.1 µM	–
COCCCNC(=O)c1ccc(Cn2c(=O)c3ccccc3n(Cc3ccc(C)c(C(F)(F)F)c3)c2=O)cc1	71.3 µM	–
Cc1ccc(Cn2c(=O)n(Cc3ccc(C(=O)NCCCOC(C)C)cc3)c(=O)c3ccccc32)cc1	19.1 µM	–
Cc1ccc(Cn2c(=O)n(Cc3ccc(C(=O)NCCCN(C)C)cc3)c(=O)c3ccccc32)cc1	15.1 µM	–
Cc1ccc(Cn2c(=O)n(Cc3ccc(C(=O)Nc4ccncc4)cc3)c(=O)c3ccccc32)cc1	–	84% (inactive)
CCOCCCNC(=O)c1ccc(Cn2c(=O)c3ccccc3n(Cc3ccc(C)cc3)c2=O)cc1	8.5 µM	–
Cc1ccc(C)c(NC(=O)[C@@H]2CCCN2S(=O)(=O)c2cccc3cccnc23)c1	34.7 µM and 32.9 µM	–
COCCCNC(=O)c1ccc(Cn2c(=O)c3ccccc3n(Cc3ccc(OC)cc3)c2=O)cc1	149 µM	–
COCCCNC(=O)c1ccc(Cn2c(=O)c3ccccc3n(Cc3ccccc3Br)c2=O)cc1	7.99 µM	–
COCCCNC(=O)c1ccc(Cn2c(=O)c3ccccc3n(Cc3ccc(F)cc3)c2=O)cc1	7.09 µM	–
COCCCNC(=O)c1ccc(Cn2c(=O)c3ccccc3n(Cc3ccc(Br)cc3)c2=O)cc1	138 µM	–
COCCCNC(=O)c1ccc(Cn2c(=O)c3ccccc3n(Cc3cccc(Br)c3)c2=O)cc1	3.32 µM	–
